From ChEMBL document CHEMBL1140337, “Synthesis and structure-activity relationships of a new series of retinoid-related biphenyl-4-ylacrylic acids endowed with antiproliferative and proapoptotic activity” (J Med Chem, 2005)

What was measured:
[1] = Effective concentration against retinoic acid receptor alpha in COS-7 cells co-expressing DR5-tk-CAT reporter; value range (0.1-0.4); assay type: cell-based
How it was run: (§1)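 COS-7 cells transfected with the relevant RAR isoform (alpha, beta or gamma) plus a DR5-tk-CAT reporter. 24 h post-transfection, cells treated 24 h with increasing compound concentrations. CAT activity measured in cell extracts, normalized to a beta-galactosidase transfection control.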

[2] = Effective concentration against retinoic acid receptor gamma in COS-7 cells co-expressing DR5-tk-CAT reporter; value range (0.1-0.3); assay type: cell-based; how it was run: as §1
[3] = Percent level of apoptosis induced by 72 hr of exposure with IC80 in (IGROV-1/Pt1) human cisplatin resistant ovarian carcinoma cells; assay type: functional
[4] = Concentration of compound required for inhibition of (IGROV-1/Pt1) human cisplatin resistant ovarian carcinoma cell growth by 50%; assay type: functional
How it was run: (§2)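 Ovarian carcinoma cells in log-phase growth seeded in duplicate; drug added 24 h after seeding, cells harvested after 72 h of exposure and counted with a cell counter. IC50 = concentration giving 50% fewer cells than untreated control. Where SD is reported, mean of three independent experiments.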

[5] = biological target: T1, Retinoic acid receptor beta (Homo sapiens, UniProt P10826); assay: Effective concentration against retinoic acid receptor beta in COS-7 cells co-expressing DR5-tk-CAT reporter; value range (0.1-0.3); assay type: cell-based
T1 sequence (P10826 whole entry): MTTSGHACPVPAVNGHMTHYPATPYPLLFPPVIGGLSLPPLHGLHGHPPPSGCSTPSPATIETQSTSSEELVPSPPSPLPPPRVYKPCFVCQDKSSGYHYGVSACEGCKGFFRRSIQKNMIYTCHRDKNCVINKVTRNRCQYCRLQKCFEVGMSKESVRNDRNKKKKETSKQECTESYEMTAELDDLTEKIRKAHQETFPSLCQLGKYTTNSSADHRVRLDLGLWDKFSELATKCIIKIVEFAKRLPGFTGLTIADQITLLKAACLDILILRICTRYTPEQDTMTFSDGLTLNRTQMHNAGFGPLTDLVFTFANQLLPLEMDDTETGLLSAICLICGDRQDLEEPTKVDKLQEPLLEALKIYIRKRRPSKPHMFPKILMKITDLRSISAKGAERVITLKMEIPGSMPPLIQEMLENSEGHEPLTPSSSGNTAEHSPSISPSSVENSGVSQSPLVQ

[6] = tested on: NB-4; assay: Concentration of compound required for inhibition of (NB4) human promyelocytic leukemia cell growth by 50%; assay type: functional, cell-based
How it was run: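 Leukemia cells exposed to drug for 24 h; growth inhibition assessed by cell counting at 72 h. IC50 = concentration reducing cell number 50% versus untreated control. Where SD is given, mean of three independent experiments.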

[7] = tested on: IGROV-1; assay: Percent level of apoptosis induced by 72 hr of exposure with IC80 in (IGROV-1) human ovarian carcinoma cells; assay type: functional
[8] = Effective concentration against retinoic acid receptor gamma in COS-7 cells co-expressing DR5-tk-CAT reporter; assay type: cell-based; how it was run: as §1
[9] = tested on: IGROV-1; assay: Concentration of compound required for inhibition of (IGROV-1) human ovarian carcinoma cell growth by 50%; assay type: functional, cell-based; how it was run: as §2
[10] = biological target: T1, Retinoic acid receptor beta; assay: Effective concentration against retinoic acid receptor beta in COS-7 cells co-expressing DR5-tk-CAT reporter; assay type: cell-based; how it was run: as §1
[11] = Effective concentration against retinoic acid receptor alpha in COS-7 cells co-expressing DR5-tk-CAT reporter; assay type: cell-based; how it was run: as §1
[12] = Effective concentration against retinoic acid receptor alpha in COS-7 cells co-expressing DR5-tk-CAT reporter; value range (13.9-29.7); assay type: cell-based; how it was run: as §1
[13] = biological target: T1, Retinoic acid receptor beta; assay: Effective concentration against retinoic acid receptor beta in COS-7 cells co-expressing DR5-tk-CAT reporter; value range (6.1-9.8); assay type: cell-based; how it was run: as §1
[14] = Effective concentration against retinoic acid receptor gamma in COS-7 cells co-expressing DR5-tk-CAT reporter; value range (0.8-2.4); assay type: cell-based; how it was run: as §1
[15] = biological target: T1, Retinoic acid receptor beta; assay: Effective concentration against retinoic acid receptor beta in COS-7 cells co-expressing DR5-tk-CAT reporter; value range (7.5-41.1); assay type: cell-based; how it was run: as §1
[16] = Effective concentration against retinoic acid receptor gamma in COS-7 cells co-expressing DR5-tk-CAT reporter; value range (0.6-1.5); assay type: cell-based; how it was run: as §1
[17] = Effective concentration against retinoic acid receptor alpha in COS-7 cells co-expressing DR5-tk-CAT reporter; value range (5.6-59.1); assay type: cell-based; how it was run: as §1
[18] = Effective concentration against retinoic acid receptor alpha in COS-7 cells co-expressing DR5-tk-CAT reporter; value range (4.6-8.9); assay type: cell-based; how it was run: as §1
[19] = Effective concentration against retinoic acid receptor gamma in COS-7 cells co-expressing DR5-tk-CAT reporter; value range (0.1-0.5); assay type: cell-based; how it was run: as §1
[20] = biological target: T1, Retinoic acid receptor beta; assay: Effective concentration against retinoic acid receptor beta in COS-7 cells co-expressing DR5-tk-CAT reporter; value range (3.9-7.2); assay type: cell-based; how it was run: as §1

Structure (SMILES) | IC50 [4] | IC50 [6] | Apoptosis [7] | IC50 [9] | further results
O=C(O)/C=C/c1ccc(-c2ccc(O)c(C34CC5CC(CC(C5)C3)C4)c2)cc1 [ADAROTENE] | 0.4 µM | 0.082 µM | 65% |  | EC50 [1]: 0.2 µM; EC50 [2]: 0.1 µM; Apoptosis [3]: 30%; EC50 [5]: 0.2 µM
O=C(O)/C=C/c1ccc(-c2ccc(O)cc2)cc1 | 156 µM | 78.7 µM | 3% | 89 µM | EC50 [8]: > 100 µM; EC50 [10]: > 100 µM; Apoptosis [3]: 1%; EC50 [11]: > 100 µM
O=C(O)/C(F)=C/c1ccc(-c2ccc(O)c(C34CC5CC(CC(C5)C3)C4)c2)cc1 | 0.63 µM | 0.081 µM |  | 0.37 µM | 
O=P(O)(O)/C=C/c1ccc(-c2ccc(O)c(C34CC5CC(CC(C5)C3)C4)c2)cc1 | > 20 µM | > 200 µM |  | > 20 µM | 
O=C(/C=C/c1ccc(-c2ccc(O)c(C34CC5CC(CC(C5)C3)C4)c2)cc1)Nc1ccc(O)cc1 | 10.5 µM | 2 µM | 2% | 6.6 µM | EC50 [12]: 20.3 µM; EC50 [13]: 7.7 µM; EC50 [14]: 1.4 µM
O=C(O)/C=C/c1ccc(-c2cc(O)cc(C34CC5CC(CC(C5)C3)C4)c2)cc1 |  | 1.2 µM |  | 1.31 µM | 
Nc1ccccc1NC(=O)/C=C/c1ccc(-c2ccc(O)c(C34CC5CC(CC(C5)C3)C4)c2)cc1 | 2 µM | 1.8 µM | 8% | 2.1 µM | EC50 [15]: 17.6 µM; EC50 [16]: 0.9 µM; EC50 [17]: 18.2 µM
O=C(O)/C=C/c1ccc(-c2ccc(O)c(Cl)c2)cc1 |  |  |  | 26 µM | 
O=C(O)/C=C/c1ccc(-c2ccc(O)c(C34CC5CC(CC(C5)C3)C4)c2)cc1F | 0.43 µM | 0.17 µM | 47% | 0.2 µM | 
C/C(=C\c1ccc(-c2ccc(O)c(C34CC5CC(CC(C5)C3)C4)c2)cc1)C(=O)O | 10 µM | 2.3 µM |  | 7.19 µM | 
O=C(O)/C=C/c1ccc(-c2ccc(O)c(-c3ccccc3)c2)cc1 | 12.5 µM | 45.3 µM | 7% | 19 µM | EC50 [8]: > 100 µM; EC50 [10]: > 100 µM; Apoptosis [3]: 1%; EC50 [11]: > 100 µM
O=Cc1cc(/C=C/C(=O)O)ccc1-c1ccc(O)c(C23CC4CC(CC(C4)C2)C3)c1 | 2.63 µM | 1.05 µM | 44% | 1.28 µM | 
COC(=O)/C=C/c1ccc(-c2ccc(O)c(C34CC5CC(CC(C5)C3)C4)c2)cc1 | 3.5 µM | 18.2 µM |  | 0.61 µM | 
O=C(O)c1ccc2cc(-c3ccc(O)c(C45CC6CC(CC(C6)C4)C5)c3)ccc2c1 [O-DEMETHYLATED ADAPALENE] | 0.62 µM | 0.4 µM | 38% |  | Apoptosis [3]: 25%
O=C(O)/C=C/c1ccc(-c2ccc(O)c(CC3CCCCC3)c2)cc1 | 2.3 µM | 2.2 µM | 25% | 2.58 µM | EC50 [18]: 6.4 µM; Apoptosis [3]: 9%; EC50 [19]: 0.2 µM; EC50 [20]: 5.3 µM
O=C(O)CCc1ccc(-c2ccc(O)c(C34CC5CC(CC(C5)C3)C4)c2)cc1 | 44.5 µM | 63.6 µM | 26% | 48.4 µM | 
O=C(O)C#Cc1ccc(-c2ccc(O)c(C34CC5CC(CC(C5)C3)C4)c2)cc1 | 1.52 µM | 1.2 µM | 52% | 1.15 µM | 
O=C(O)/C=C/c1ccc(-c2ccc(C34CC5CC(CC(C5)C3)C4)c(O)c2)cc1 |  | > 10 µM | 23% | 6.13 µM | 
N#C/C=C/c1ccc(-c2ccc(O)c(C34CC5CC(CC(C5)C3)C4)c2)cc1 | 12.7 µM | 14.3 µM | 2% | 8.3 µM | 
CC1(c2cc(-c3ccc(/C=C/C(=O)O)cc3)ccc2O)CCCCCCCCCCC1 |  |  |  | 3.57 µM | 
CC(C)(C)c1cc(-c2ccc(/C=C/C(=O)O)cc2)ccc1O | 30 µM | 42.3 µM |  | 30 µM | 
O=C(O)C1CC1c1ccc(-c2ccc(O)c(C34CC5CC(CC(C5)C3)C4)c2)cc1 (stereo not given) | > 20 µM | 39.4 µM |  | > 20 µM | 
C/C(=C\C(=O)O)c1ccc(-c2ccc(O)c(C34CC5CC(CC(C5)C3)C4)c2)cc1 | 16.6 µM | 6.7 µM | 26% | 9.97 µM | 
OC/C=C/c1ccc(-c2ccc(O)c(C34CC5CC(CC(C5)C3)C4)c2)cc1 | 10.6 µM | 9.1 µM |  | 10.8 µM | 
CCOP(=O)(/C=C/c1ccc(-c2ccc(O)c(C34CC5CC(CC(C5)C3)C4)c2)cc1)OCC | > 20 µM | 1.7 µM |  | 19.7 µM | 
O=C(O)/C=C/c1ccc2c(ccc3cc(O)c(C45CC6CC(CC(C6)C4)C5)cc32)c1 | 2.1 µM | 1.5 µM |  | 2.2 µM | 
Cc1cc(O)c(C23CC4CC(CC(C4)C2)C3)cc1-c1ccc(/C=C/C(=O)O)cc1 | 2.92 µM | 1.7 µM |  | 1.14 µM | 
O=C(O)c1ccc(-c2ccc(O)c(C34CC5CC(CC(C5)C3)C4)c2)cc1 | > 3 µM | 35.2 µM |  | > 3 µM | 
O=C(O)/C=C/c1ccc(-c2ccc(O)c(C34CC5CC(CC(C5)C3)C4)c2)c(Cl)c1 | 0.73 µM | 0.2 µM | 74% | 0.58 µM | 
O=C(O)/C(F)=C\c1ccc(-c2ccc(O)c(C34CC5CC(CC(C5)C3)C4)c2)cc1 | > 3 µM | 22.4 µM |  | > 3 µM | 
